Square brackets hold non-standard residues; d marks the D form. Peptide text beside a SMILES is read from it. * marks the point of attachment. ξ: configuration not given here. Fmoc = O=C(OCC1c2ccccc2-c2ccccc21)*; ξV = CC(C)C(N)C(=O)O
How the values were obtained:
[1] = Binding constant at vancomycin was measured using affinity capillary electrophoresis-UV.
Method in brief: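 Receptor-in-buffer mobility-shift ACE with UV detection was used, running individual ligands. Capillary was 30 cm effective length, 37 cm total length, at 20 kV. Kd was obtained by Scatchard analysis of mobility versus vancomycin concentration.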

[2] = Binding constant at vancomycin was measured using affinity capillary electrophoresis-MS.
Method in brief: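 Mixture of Fmoc-DXYA (all-D) peptides plus Fmoc-G EOF marker injected together hydrodynamically (10 cm, 10 s) into an uncoated 50 cm capillary. Running buffer was 20 mM Tris-acetate pH 8.1 with 0–100 μM vancomycin, run at 400–500 V/cm. On-line ESI triple-quadrupole MS detected free peptide ions. Kd came from marker-corrected mobility shifts by Scatchard analysis.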

In the case of `CC[C@@H](C)[C@H](NC(=O)[C@H](CC(=O)O)NC(=O)OCC1c2ccccc2-c2ccccc21)C(=O)N[C@@H](Cc1ccc(O)cc1)C(=O)N[C@@H](C)C(=O)O`, the Kd [1] is reported as 19 µM and the Kd [2] is reported as 21 µM.

For `C[C@H](NC(=O)[C@H](Cc1ccc(O)cc1)NC(=O)[C@@H](NC(=O)[C@H](CC(=O)O)NC(=O)OCC1c2ccccc2-c2ccccc21)[C@H](C)O)C(=O)O`, the Kd [1] was 21 µM and the Kd [2] was 24 µM.

For `C[C@H](NC(=O)[C@H](Cc1ccc(O)cc1)NC(=O)[C@H](C)NC(=O)[C@H](CC(=O)O)NC(=O)OCC1c2ccccc2-c2ccccc21)C(=O)O` (Fmoc-DAYA-OH), the Kd [1] was 7.2 µM and the Kd [2] was 8.2 µM.

With `C[C@H](NC(=O)[C@H](Cc1ccc(O)cc1)NC(=O)[C@H](CC(=O)O)NC(=O)[C@H](CC(=O)O)NC(=O)OCC1c2ccccc2-c2ccccc21)C(=O)O` (Fmoc-DDYA-OH) the Kd [1] was 7.2 µM and the Kd [2] was 6.6 µM.

With `C[C@H](NC(=O)[C@H](Cc1ccc(O)cc1)NC(=O)[C@H](CCC(=O)O)NC(=O)[C@H](CC(=O)O)NC(=O)OCC1c2ccccc2-c2ccccc21)C(=O)O` (Fmoc-DEYA-OH) the Kd [1] was 10 µM and the Kd [2] was 8.5 µM.

For `C[C@H](NC(=O)[C@H](Cc1ccc(O)cc1)NC(=O)[C@H](Cc1ccccc1)NC(=O)[C@H](CC(=O)O)NC(=O)OCC1c2ccccc2-c2ccccc21)C(=O)O` (Fmoc-DFYA-OH), the Kd [1] was 9.6 µM and the Kd [2] was 8.9 µM.

`C[C@H](NC(=O)[C@H](Cc1ccc(O)cc1)NC(=O)CNC(=O)[C@H](CC(=O)O)NC(=O)OCC1c2ccccc2-c2ccccc21)C(=O)O` (Fmoc-DGYA-OH) showed a Kd [1] of 18 µM and a Kd [2] of 21 µM.

`C[C@H](NC(=O)[C@H](Cc1ccc(O)cc1)NC(=O)[C@H](Cc1c[nH]cn1)NC(=O)[C@H](CC(=O)O)NC(=O)OCC1c2ccccc2-c2ccccc21)C(=O)O` (Fmoc-DHYA-OH) showed a Kd [1] of 7.1 µM and a Kd [2] of 8.2 µM.

In the case of `C[C@H](NC(=O)[C@H](Cc1ccc(O)cc1)NC(=O)[C@H](CCCCN)NC(=O)[C@H](CC(=O)O)NC(=O)OCC1c2ccccc2-c2ccccc21)C(=O)O` (Fmoc-DKYA-OH), the Kd [1] is reported as 13 µM and the Kd [2] is reported as 12 µM.

`CC(C)C[C@H](NC(=O)[C@H](CC(=O)O)NC(=O)OCC1c2ccccc2-c2ccccc21)C(=O)N[C@@H](Cc1ccc(O)cc1)C(=O)N[C@@H](C)C(=O)O` (Fmoc-DLYA-OH) showed a Kd [1] of 5.6 µM and a Kd [2] of 5.1 µM.

`CSCC[C@H](NC(=O)[C@H](CC(=O)O)NC(=O)OCC1c2ccccc2-c2ccccc21)C(=O)N[C@@H](Cc1ccc(O)cc1)C(=O)N[C@@H](C)C(=O)O` (Fmoc-DMYA-OH) gave a Kd [1] of 7.1 µM and a Kd [2] of 7.6 µM.

Compound `C[C@H](NC(=O)[C@H](Cc1ccc(O)cc1)NC(=O)[C@H](CC(N)=O)NC(=O)[C@H](CC(=O)O)NC(=O)OCC1c2ccccc2-c2ccccc21)C(=O)O` (Fmoc-DNYA-OH) has a Kd [1] of 11 µM and a Kd [2] of 12 µM.

In the case of `C[C@H](NC(=O)[C@H](Cc1ccc(O)cc1)NC(=O)[C@@H]1CCCN1C(=O)[C@H](CC(=O)O)NC(=O)OCC1c2ccccc2-c2ccccc21)C(=O)O` (Fmoc-DPYA-OH), the Kd [1] is reported as 14 µM and the Kd [2] is reported as 16 µM.

For `C[C@H](NC(=O)[C@H](Cc1ccc(O)cc1)NC(=O)[C@H](CCC(N)=O)NC(=O)[C@H](CC(=O)O)NC(=O)OCC1c2ccccc2-c2ccccc21)C(=O)O` (Fmoc-DQYA-OH), the Kd [1] was 14 µM and the Kd [2] was 15 µM.

Compound `C[C@H](NC(=O)[C@H](Cc1ccc(O)cc1)NC(=O)[C@H](CCCN=C(N)N)NC(=O)[C@H](CC(=O)O)NC(=O)OCC1c2ccccc2-c2ccccc21)C(=O)O` (Fmoc-DRYA-OH) has a Kd [1] of 13 µM and a Kd [2] of 11 µM.

`C[C@H](NC(=O)[C@H](Cc1ccc(O)cc1)NC(=O)[C@H](CO)NC(=O)[C@H](CC(=O)O)NC(=O)OCC1c2ccccc2-c2ccccc21)C(=O)O` (Fmoc-DSYA-OH) gave a Kd [1] of 13 µM and a Kd [2] of 14 µM.

In the case of `C[C@H](NC(=O)[C@H](Cc1ccc(O)cc1)NC(=O)[C@H](Cc1c[nH]c2ccccc12)NC(=O)[C@H](CC(=O)O)NC(=O)OCC1c2ccccc2-c2ccccc21)C(=O)O` (Fmoc-DWYA-OH), the Kd [1] is reported as 14 µM and the Kd [2] is reported as 12 µM.

`C[C@H](NC(=O)[C@H](Cc1ccc(O)cc1)NC(=O)[C@H](Cc1ccc(O)cc1)NC(=O)[C@H](CC(=O)O)NC(=O)OCC1c2ccccc2-c2ccccc21)C(=O)O` (Fmoc-DYYA-OH) showed a Kd [1] of 6.8 µM and a Kd [2] of 7.4 µM.

With `CC(C)C(NC(=O)[C@H](CC(=O)O)NC(=O)OCC1c2ccccc2-c2ccccc21)C(=O)N[C@@H](Cc1ccc(O)cc1)C(=O)N[C@@H](C)C(=O)O` (stereo partly drawn) (Fmoc-D[ξV]YA-OH) the Kd [1] was 12 µM and the Kd [2] was 10 µM.

— ChEMBL document CHEMBL1131322, “Simultaneous measurement of nineteen binding constants of peptides to vancomycin using affinity capillary electrophoresis-mass spectrometry” (J Med Chem, 1998)
